Source: ChEMBL document CHEMBL1154759, “Benzo[e]isoindole-1,3-diones as potential inhibitors of glycogen synthase kinase-3 (GSK-3). Synthesis, kinase inhibitory activity, zebrafish phenotype, and modeling of binding mode” (J Med Chem, 2010)
The source made the active and inactive calls. The calls are words filed in the database; no cut-off is given here.

Tests used:
[1] = biological target: T1, Glycogen synthase kinase-3 beta (Homo sapiens, UniProt P49841); assay: Inhibition of human recombinant GSK3-beta at 1 uM by ELISA
Summary of the method: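 Recombinant human GSK3β (500 ng) with human tau-441 (1 μg) as substrate, in a 20 μL reaction with 10× kinase buffer stock (200 mM Tris-HCl pH 7.4, 100 mM MgCl2, 5 mM DTT) and ATP added from a 100 μM stock. Incubated 30 °C for 45 min. Phospho-tau pS396 measured by immunoassay at A450. Controls were DMSO and no-ATP.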
Target sequence in this assay (P49841 whole entry, looked up): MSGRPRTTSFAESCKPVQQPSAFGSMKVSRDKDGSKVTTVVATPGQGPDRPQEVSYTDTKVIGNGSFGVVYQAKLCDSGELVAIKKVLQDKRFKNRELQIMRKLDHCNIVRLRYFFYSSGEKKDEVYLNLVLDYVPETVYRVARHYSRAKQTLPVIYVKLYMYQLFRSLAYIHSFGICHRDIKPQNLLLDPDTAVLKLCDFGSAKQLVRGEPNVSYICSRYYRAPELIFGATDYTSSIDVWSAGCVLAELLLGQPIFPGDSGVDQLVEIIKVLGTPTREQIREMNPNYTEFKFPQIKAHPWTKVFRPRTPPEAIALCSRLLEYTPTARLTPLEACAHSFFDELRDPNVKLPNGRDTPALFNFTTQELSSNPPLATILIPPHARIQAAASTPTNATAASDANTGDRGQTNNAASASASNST

[2] = biological target: T1, Glycogen synthase kinase-3 beta; assay: Inhibition of human recombinant GSK3-beta
Summary of the method: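 10× kinase buffer stock was 200 mM Tris-HCl pH 7.4, 100 mM MgCl2, 5 mM DTT; ATP added from a 100 μM stock. Incubated 30 °C for 45 min. Tau pS396 read by immunoassay at A450. DMSO and no-ATP controls were run. IC50 taken from activity curves.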
Target sequence in this assay (P49841 whole entry): as the sequence (P49841 whole entry, looked up) above

[3] = biological target: Cyclin-dependent kinase 4/cyclin D1 (Homo sapiens, UniProt P11802); assay: Inhibition of human CDK4/cyclin D1 by ELISA; assay type: protein-complex assay
Sequence of Cyclin-dependent kinase 4/cyclin D1 (P11802 whole entry): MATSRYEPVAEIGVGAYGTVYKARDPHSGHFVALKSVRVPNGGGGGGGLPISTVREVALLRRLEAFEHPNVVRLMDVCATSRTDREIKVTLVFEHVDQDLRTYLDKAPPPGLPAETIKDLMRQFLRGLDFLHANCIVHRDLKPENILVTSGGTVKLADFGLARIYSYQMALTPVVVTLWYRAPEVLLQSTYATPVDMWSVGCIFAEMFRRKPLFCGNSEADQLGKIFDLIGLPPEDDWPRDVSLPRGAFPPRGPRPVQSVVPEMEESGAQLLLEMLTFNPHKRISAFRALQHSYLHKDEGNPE
Sequence of Cyclin-dependent kinase 4/cyclin D1 (P24385 whole entry, further chain): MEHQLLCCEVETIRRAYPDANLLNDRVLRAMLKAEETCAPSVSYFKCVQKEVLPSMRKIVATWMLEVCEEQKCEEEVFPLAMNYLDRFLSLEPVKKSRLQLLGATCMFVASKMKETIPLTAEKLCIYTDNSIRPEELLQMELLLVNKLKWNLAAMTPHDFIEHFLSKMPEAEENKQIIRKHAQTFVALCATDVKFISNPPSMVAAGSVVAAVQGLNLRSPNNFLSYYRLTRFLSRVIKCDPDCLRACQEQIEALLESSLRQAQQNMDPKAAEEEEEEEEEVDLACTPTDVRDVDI

[4] = Toxicity in Zebrafish embryos assessed as induction of eyeless phenotype during gastrulation at 25 uM after 3 days; assay type: tissue-based, Danio rerio, Embryo; conditions: in vivo, 72 h
Summary of the method: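 FLK-1:EGFP transgenic zebrafish embryos, six per well in 200 μL Holtfreter's buffer. Compound added at dome stage and embryos kept in compound solution up to 7 days. Heads examined at 1 and 3 dpf for eye phenotype. LiCl comparison: 0.3 M for 10 min, then buffer.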

[5] = biological target: Cyclin-dependent kinase 2/cyclin A (Homo sapiens, UniProt P24941); assay: Inhibition of human CDK2/Cyclin A by ELISA; assay type: protein-complex assay
[6] = biological target: T1, Glycogen synthase kinase-3 beta; assay: Inhibition of human recombinant GSK3-beta at 1 uM by ATP competitive assay
Summary of the method: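 Recombinant human GSK3β (60 ng) with tau-441 (400 ng) in 10× buffer stock (200 mM Tris-HCl pH 7.4, 100 mM MgCl2, 5 mM DTT). Inhibitor at 1 μM final, ATP varied, 20 μL, 30 °C for 45 min. Tau pS396 measured by immunoassay at A450. Activity (% of control) versus [ATP] fitted to a simple competitive-inhibition equation to give apparent Ki.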
Target sequence in this assay (P49841 whole entry): as the sequence (P49841 whole entry, looked up) above

| SMILES | Activity [1] | also measured |
| --- | --- | --- |
| Cc1cc2ccc(Cl)cc2c2c1C(=O)NC2=O | Active | – |
| CCc1cc2c(c3cc(OC)c(OC)cc13)C(=O)NC2=O | Active | IC50 [2]: 92 nM; IC50 [3]: 19000 nM; Activity [4]: Not Active |
| COc1cc2c(C)cc3c(c2cc1OC)C(=O)NC3=O | Active | IC50 [2]: 270 nM; IC50 [5]: 787 nM; IC50 [3]: 16000 nM; Ki [6]: 259 nM; Activity [4]: Active |
| COC(=O)c1cccc2c3c(c(CC(C)C)cc12)C(=O)NC3=O | Active | IC50 [2]: 486 nM; IC50 [3]: 6000 nM |
| COC(=O)c1cccc2c3c(c(C)c(C)c12)C(=O)NC3=O | Active | – |
| COc1ccc2cc(C)c3c(c2c1)C(=O)NC3=O | Active | – |
| Cn1cc(C2=C(c3ccc(Cl)cc3Cl)C(=O)NC2=O)c2ccccc21 [SB-216763] | Active | IC50 [5]: 269 nM; IC50 [3]: 32000 nM; Activity [4]: Not Active |
| Cc1cc2ccccc2c2c1C(=O)NC2=O | Active | – |
| COC(=O)c1cccc2c3c(c(C(C)C)cc12)C(=O)NC3=O | Active | – |
| COC(=O)c1cccc2c3c(c(C)cc12)C(=O)NC3=O | Active | – |

Continued, in another order:

| Activity [1] | SMILES | also measured |
| --- | --- | --- |
| Active | COC(=O)c1ccc2c3c(c(CCO)cc2c1)C(=O)NC3=O | – |
| Active | COC(=O)c1ccc2c3c(c(CC(C)OCc4ccccc4)cc2c1)C(=O)NC3=O (stereo not drawn) | – |
| Active | COC(=O)c1ccc2cc(C)c3c(c2c1)C(=O)NC3=O | – |
| Active | CCCc1cc2c(C(=O)OC)cccc2c2c1C(=O)NC2=O | – |
| Active | COC(=O)c1ccc2c3c(c(C)c(C)c2c1)C(=O)NC3=O | – |
| Active | CCc1cc2c(C(=O)OC)cccc2c2c1C(=O)NC2=O | – |
| Active | CCc1c(C)c2c(c3cc(C(=O)OC)ccc13)C(=O)NC2=O | – |
| Active | COC(=O)c1ccc2c3c(c(C(C)C)cc2c1)C(=O)NC3=O | – |
| Active | COC(=O)c1ccc2c3c(c(CCOCc4ccccc4)cc2c1)C(=O)NC3=O | – |
| Active | COC(=O)c1ccc2c3c(c(CC(C)O)cc2c1)C(=O)NC3=O (stereo not drawn) | – |
| Active | CCc1cc2ccc(C(=O)OC)cc2c2c1C(=O)NC2=O | – |
| Active | CCc1cc2cc(C(=O)OC)ccc2c2c1C(=O)NC2=O | – |
| Active | COC(=O)c1ccc2cc(C(C)C)c3c(c2c1)C(=O)NC3=O | – |
| Active | COC(=O)c1ccc2c3c(c(CC(C)C)cc2c1)C(=O)NC3=O | – |
| Active | COC(=O)c1ccc2cc(CC(C)C)c3c(c2c1)C(=O)NC3=O | – |
